Data reported in ChEMBL document CHEMBL2413028, “1-Hydroxypyrazole as a bioisostere of the acetic acid moiety in a series of aldose reductase inhibitors” (Bioorg Med Chem, 2013).

Tests used:
[1] = organism: Rattus norvegicus; experiment: Selectivity index, ratio of IC50 for partially purified Fischer-344 rat kidney ALR1 to IC50 for partially purified Fischer-344 rat lens ALR2; details: Lens of camera-type eye
[2] = molecular target: Aldo-keto reductase family 1 member B1 (Rattus norvegicus, UniProt P07943); experiment: Inhibition of partially purified Fischer-344 rat lens ALR2 using D,L-glyceraldehyde as substrate assessed as NADPH consumption by spectrophotometry; design: species or system Lens of camera-type eye
Procedure, shortened: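 Supernatant brought to 40% ammonium sulfate saturation and spun again; supernatant used directly or kept ≤24 h at −80 °C. Compounds dissolved in 0.2 M NaHCO3. Substrate D,L-glyceraldehyde at 30 °C; NADPH loss at 340 nm. Five concentrations, triplicate; IC50 by least-squares fit of linear log(dose)–response region.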

[3] = molecular target: Aldo-keto reductase family 1 member A1 (Rattus norvegicus, UniProt P51635); experiment: Inhibition of partially purified Fischer-344 rat kidney ALR1 using D,L-glycuronate as substrate assessed as NADPH consumption by spectrophotometry
Chain of Aldo-keto reductase family 1 member A1 (P51635 whole entry, looked up): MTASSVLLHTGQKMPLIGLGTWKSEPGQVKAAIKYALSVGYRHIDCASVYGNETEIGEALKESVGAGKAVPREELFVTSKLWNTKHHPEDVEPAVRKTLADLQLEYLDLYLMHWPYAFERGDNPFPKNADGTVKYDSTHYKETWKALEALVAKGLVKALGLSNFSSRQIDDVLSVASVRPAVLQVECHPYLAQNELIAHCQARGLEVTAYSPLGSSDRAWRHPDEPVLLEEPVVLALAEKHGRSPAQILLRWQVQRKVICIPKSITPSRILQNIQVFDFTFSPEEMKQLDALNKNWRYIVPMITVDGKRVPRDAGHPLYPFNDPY
Procedure, shortened: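 Kidneys from Fischer-344 rats of both sexes homogenized in 3 vol 10 mM sodium phosphate buffer; 10,000g supernatant taken through ammonium sulfate fractions at 40%, 50% and 75% saturation. Last pellet redissolved in 10 mM sodium phosphate pH 7.2 with 2.0 mM EDTA and 2.0 mM β-mercaptoethanol, DEAE-treated, stored at −80 °C. Substrate D-glycuronate at 37 °C. NADPH loss read at 340 nm. Five concentrations, triplicate; IC50 by least squares on linear part of log(dose)–response.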

Row | Compound | Ratio IC50 [1] | IC50 [2] | IC50 [3]
1 | O=C(O)Cn1cccc1C(=O)c1ccc(-c2ccccc2)cc1 | > 14.3 | 7 µM | > 100 µM
2 | O=C(c1ccccc1)c1ccn(-c2cnn(O)c2)c1 | 9.46 | 1.14 µM | 10.8 µM
3 | COc1ccc(C(=O)c2cccn2-c2cnn(O)c2)cc1 | > 6.67 | 15.1 µM | > 100 µM
4 | O=C(c1ccccc1)c1cccn1-c1cnn(O)c1 | > 7.41 | 13.5 µM | > 100 µM
5 | O=C(c1ccc(-c2ccccc2)cc1)c1ccn(-c2cnn(O)c2)c1 | 88.9 | 0.698 µM | 62.1 µM
6 | O=C(O)Cn1cccc1C(=O)c1ccccc1 | > 4.54 | 22 µM | > 100 µM
7 | COc1ccc(C(=O)c2ccn(-c3cnn(O)c3)c2)cc1 | 11.2 | 0.708 µM | 10.8 µM
8 | O=C(O)Cn1ccc(C(=O)c2ccccc2)c1 | > 50.8 |  | > 100 µM
9 | COc1ccc(C(=O)c2ccn(CC(=O)O)c2)cc1 | > 62.4 | 1.6 µM | > 100 µM
10 | COc1ccc(C(=O)c2cccn2CC(=O)O)cc1 | > 21.9 | 4.57 µM | > 100 µM
11 | O=C(O)Cn1ccc(C(=O)c2ccc(-c3ccccc3)cc2)c1 | 153 | 0.344 µM | 52.5 µM
12 | O=C(c1ccc(-c2ccccc2)cc1)c1cccn1-c1cnn(O)c1 | > 10.2 | 9.81 µM | > 100 µM
